Measurements taken from ChEMBL document CHEMBL4261600 (Eur J Med Chem, 2018).
Calls of active or inactive are those of the source. No cut-off for these calls is given here.

What was measured:
[1] = Antiproliferative activity against human MEC1 cells after 72 hrs by Celltiter-Glo assay; type: functional; conditions: MEC1, 72 h
Method in brief: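 Cells seeded at 3000/well in 96-well plates, exposed to serially diluted compound for 72 h at 37 °C, 5% CO2. Viability read by CellTiter-Glo luminescence and normalized to DMSO control. GI50 derived from curve fit, mean of three independent measurements. Culture media: DMEM/10% FBS for adherent lines; IMDM for MV4-11 and MEC-1/2; RPMI 1640 for suspension lines and CHL.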

HL-60 [2] = test: Induction of apoptosis in human HL60 cells assessed as decrease in MCL-1 level after 2 hrs by immunoblotting analysis; type: functional, cell-based
MV4-11 = test: Induction of apoptosis in human MV4-11 cells assessed as decrease in XIAP level up to 3 uM after 2 hrs by immunoblotting analysis; type: functional, cell-based
HL-60 [3] = test: Induction of apoptosis in human HL60 cells assessed as decrease in BCL-2 level up to 3 uM after 2 hrs by immunoblotting analysis; type: functional, cell-based
[4] = Cmax in beagle dog at 10 mg/kg, po by LC-MS/MS analysis; type: ADME, organism-based, Canis lupus familiaris; design: dose 10 mg/kg, route oral; conditions: in vivo
[5] = MRT (0 to t) in Sprague-Dawley rat at 3 mg/kg, iv by LC-MS/MS analysis; type: ADME, organism-based; conditions: in vivo
[6] = MRT (0 to infinity) in beagle dog at 2 mg/kg, iv by LC-MS/MS analysis; type: ADME, organism-based, Canis lupus familiaris; conditions: in vivo
[7] = target: CDK4/Cyclin D3 (Homo sapiens) (UniProt P11802+P30281); test: Binding affinity to wild-type human full length CDK4/cyclinD3 (M1 to E303 residues) expressed in mammalian expression system assessed as remaining unbound target protein level at 1000 nM by Kinomescan method relative to control
Method in brief: (§1)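 KINOMEscan competitive binding profile at 1 μM inhibitor. Remaining target binding reported as percent of DMSO control.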

[8] = target: Cyclin-dependent kinase 5 (Homo sapiens) (UniProt Q00535); test: Binding affinity to wild-type human full length CDK5 (M1 to P292 residues) expressed in bacterial expression system assessed as remaining unbound target protein level at 1000 nM by Kinomescan method relative to control; method in brief: as §1
[9] = target: Casein kinase I isoform alpha-like (Homo sapiens) (UniProt Q8N752); test: Binding affinity to wild-type human full length CSNK1A1L (M1 to N337 residues) expressed in bacterial expression system assessed as remaining unbound target protein level at 1000 nM by Kinomescan method relative to control
Method in brief: (§2)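 Single-point competition binding screen across a panel of 468 kinases and mutants, with the inhibitor at 1 μM. Binding is read out as percent of a DMSO control, and targets below 1 percent control were classed as strong binders.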

[10] = target: Epidermal growth factor receptor (Homo sapiens) (UniProt P00533); test: Binding affinity to human partial length EGFR S752-I759del mutant expressed in bacterial expression system assessed as remaining unbound target protein level at 1000 nM by Kinomescan method relative to control
Method in brief: (§3)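 KINOMEscan competition-binding profiling across the panel of 468 kinases and mutants, with inhibitor tested at 1 μM. Binding is expressed as percent of control, with DMSO as the reference control.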

[11] = target: Ephrin type-B receptor 6 (Homo sapiens) (UniProt O15197); test: Binding affinity to wild-type human partial length EPHB6 (Q634 to P948 residues) expressed in mammalian expression system assessed as remaining unbound target protein level at 1000 nM by Kinomescan method relative to control
[12] = target: Mitogen-activated protein kinase 7 (Homo sapiens) (UniProt Q13164); test: Binding affinity to wild-type human partial length ERK5 (M1 to A409 residues) expressed in bacterial expression system assessed as remaining unbound target protein level at 1000 nM by Kinomescan method relative to control
[13] = target: Mitogen-activated protein kinase 8 (Homo sapiens) (UniProt P45983); test: Binding affinity to wild-type human full length JNK1 (M1 to Q384 residues) expressed in mammalian expression system assessed as remaining unbound target protein level at 1000 nM by Kinomescan method relative to control
Method in brief: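 KINOMEscan competition binding profile across a panel of 468 kinases and mutants, with the inhibitor tested at a single concentration of 1 μM. Binding is reported as percent of control, meaning signal relative to a DMSO control.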

[14] = target: Mast/stem cell growth factor receptor Kit (Homo sapiens) (UniProt P10721); test: Binding affinity to wild-type human partial length KIT (I571 to D952 residues) expressed in bacterial expression system assessed as remaining unbound target protein level at 1000 nM by Kinomescan method relative to control
[15] = target: Tyrosine-protein kinase Lyn (Homo sapiens) (UniProt P07948); test: Binding affinity to wild-type human partial length LYN (C219 to Q511 residues) expressed in bacterial expression system assessed as remaining unbound target protein level at 1000 nM by Kinomescan method relative to control
Method in brief: (§4)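 KINOMEscan binding panel of 468 kinases/mutants. Inhibitor was tested at a single concentration of 1 μM. Binding is reported as percent of control, defined relative to a DMSO control.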

[16] = target: MAP kinase-activated protein kinase 5 (Homo sapiens) (UniProt Q8IW41); test: Binding affinity to wild-type human partial length MAPKAPK5 (M1 to D322 residues) expressed in mammalian expression system assessed as remaining unbound target protein level at 1000 nM by Kinomescan method relative to control; method in brief: as §4
[17] = target: Serine/threonine-protein kinase Nek3 (Homo sapiens) (UniProt P51956); test: Binding affinity to wild-type human full length NEK3 (M1 to R506 residues) expressed in mammalian expression system assessed as remaining unbound target protein level at 1000 nM by Kinomescan method relative to control; method in brief: as §2
[18] = tested on: Phosphatidylinositol 4,5-bisphosphate 3-kinase catalytic subunit alpha isoform (Homo sapiens), P42336 [C420R]; test: Binding affinity to human partial length PIK3CA C420R mutant (R108 to N1068 residues) expressed in mammalian expression system assessed as remaining unbound target protein level at 1000 nM by Kinomescan method relative to control; method in brief: as §3
[19] = target: RAF proto-oncogene serine/threonine-protein kinase (Homo sapiens) (UniProt P04049); test: Binding affinity to wild-type human partial length RAF1 (I330 to T640 residues) expressed in bacterial expression system assessed as remaining unbound target protein level at 1000 nM by Kinomescan method relative to control
[20] = target: Rho-associated protein kinase 1 (Homo sapiens) (UniProt Q13464); test: Binding affinity to wild-type human partial length ROCK1 (M1 to R415 residues) expressed in mammalian expression system assessed as remaining unbound target protein level at 1000 nM by Kinomescan method relative to control
[21] = target: Serine/threonine-protein kinase SBK1 (Homo sapiens) (UniProt Q52WX2); test: Binding affinity to wild-type human partial length SBK1 (P23 to P348 residues) expressed in mammalian expression system assessed as remaining unbound target protein level at 1000 nM by Kinomescan method relative to control
Sequence of Serine/threonine-protein kinase SBK1 (Homo sapiens) (Q52WX2 whole entry, the tested form may be a part): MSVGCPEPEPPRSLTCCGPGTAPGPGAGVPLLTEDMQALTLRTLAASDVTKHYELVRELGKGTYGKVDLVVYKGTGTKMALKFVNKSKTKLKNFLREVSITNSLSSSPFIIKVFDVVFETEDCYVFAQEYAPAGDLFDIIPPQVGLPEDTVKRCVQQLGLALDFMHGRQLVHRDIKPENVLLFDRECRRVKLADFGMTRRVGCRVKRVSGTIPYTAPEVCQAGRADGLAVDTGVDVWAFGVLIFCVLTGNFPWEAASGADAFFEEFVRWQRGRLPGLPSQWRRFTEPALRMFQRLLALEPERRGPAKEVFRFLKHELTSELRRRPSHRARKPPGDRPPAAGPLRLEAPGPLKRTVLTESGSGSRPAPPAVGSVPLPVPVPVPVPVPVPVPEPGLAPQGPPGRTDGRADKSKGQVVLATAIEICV

Sequence of Epidermal growth factor receptor (Homo sapiens) (P00533 whole entry): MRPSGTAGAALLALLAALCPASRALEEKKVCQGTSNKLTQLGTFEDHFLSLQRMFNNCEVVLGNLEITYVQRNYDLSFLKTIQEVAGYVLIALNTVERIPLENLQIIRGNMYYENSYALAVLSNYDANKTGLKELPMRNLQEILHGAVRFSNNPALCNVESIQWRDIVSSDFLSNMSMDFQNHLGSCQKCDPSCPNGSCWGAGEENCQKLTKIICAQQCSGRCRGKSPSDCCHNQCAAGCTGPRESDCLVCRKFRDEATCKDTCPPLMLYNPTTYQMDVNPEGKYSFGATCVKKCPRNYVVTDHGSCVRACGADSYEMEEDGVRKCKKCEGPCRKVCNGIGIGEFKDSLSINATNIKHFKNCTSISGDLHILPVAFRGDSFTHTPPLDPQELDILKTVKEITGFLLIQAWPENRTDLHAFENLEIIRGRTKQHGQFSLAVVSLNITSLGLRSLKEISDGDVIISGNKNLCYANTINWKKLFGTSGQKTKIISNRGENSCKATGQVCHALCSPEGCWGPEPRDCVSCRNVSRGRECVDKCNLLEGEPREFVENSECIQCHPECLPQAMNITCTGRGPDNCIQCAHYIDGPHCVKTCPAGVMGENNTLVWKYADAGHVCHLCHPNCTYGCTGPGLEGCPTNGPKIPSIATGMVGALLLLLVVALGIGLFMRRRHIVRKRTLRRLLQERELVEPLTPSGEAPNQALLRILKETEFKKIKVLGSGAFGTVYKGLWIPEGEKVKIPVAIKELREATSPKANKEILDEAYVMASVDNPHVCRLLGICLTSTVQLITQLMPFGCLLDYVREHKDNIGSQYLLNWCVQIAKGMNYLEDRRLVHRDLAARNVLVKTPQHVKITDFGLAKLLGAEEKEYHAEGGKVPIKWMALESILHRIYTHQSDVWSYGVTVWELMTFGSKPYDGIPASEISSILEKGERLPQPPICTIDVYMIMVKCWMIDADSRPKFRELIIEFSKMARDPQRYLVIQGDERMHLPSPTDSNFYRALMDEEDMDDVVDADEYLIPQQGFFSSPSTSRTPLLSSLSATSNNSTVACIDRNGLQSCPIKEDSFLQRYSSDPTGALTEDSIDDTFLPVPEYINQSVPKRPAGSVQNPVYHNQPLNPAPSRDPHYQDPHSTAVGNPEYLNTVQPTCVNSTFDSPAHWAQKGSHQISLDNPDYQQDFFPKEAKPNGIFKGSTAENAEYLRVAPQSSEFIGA
Sequence of Rho-associated protein kinase 1 (Homo sapiens) (Q13464 2-1354 limits assumed): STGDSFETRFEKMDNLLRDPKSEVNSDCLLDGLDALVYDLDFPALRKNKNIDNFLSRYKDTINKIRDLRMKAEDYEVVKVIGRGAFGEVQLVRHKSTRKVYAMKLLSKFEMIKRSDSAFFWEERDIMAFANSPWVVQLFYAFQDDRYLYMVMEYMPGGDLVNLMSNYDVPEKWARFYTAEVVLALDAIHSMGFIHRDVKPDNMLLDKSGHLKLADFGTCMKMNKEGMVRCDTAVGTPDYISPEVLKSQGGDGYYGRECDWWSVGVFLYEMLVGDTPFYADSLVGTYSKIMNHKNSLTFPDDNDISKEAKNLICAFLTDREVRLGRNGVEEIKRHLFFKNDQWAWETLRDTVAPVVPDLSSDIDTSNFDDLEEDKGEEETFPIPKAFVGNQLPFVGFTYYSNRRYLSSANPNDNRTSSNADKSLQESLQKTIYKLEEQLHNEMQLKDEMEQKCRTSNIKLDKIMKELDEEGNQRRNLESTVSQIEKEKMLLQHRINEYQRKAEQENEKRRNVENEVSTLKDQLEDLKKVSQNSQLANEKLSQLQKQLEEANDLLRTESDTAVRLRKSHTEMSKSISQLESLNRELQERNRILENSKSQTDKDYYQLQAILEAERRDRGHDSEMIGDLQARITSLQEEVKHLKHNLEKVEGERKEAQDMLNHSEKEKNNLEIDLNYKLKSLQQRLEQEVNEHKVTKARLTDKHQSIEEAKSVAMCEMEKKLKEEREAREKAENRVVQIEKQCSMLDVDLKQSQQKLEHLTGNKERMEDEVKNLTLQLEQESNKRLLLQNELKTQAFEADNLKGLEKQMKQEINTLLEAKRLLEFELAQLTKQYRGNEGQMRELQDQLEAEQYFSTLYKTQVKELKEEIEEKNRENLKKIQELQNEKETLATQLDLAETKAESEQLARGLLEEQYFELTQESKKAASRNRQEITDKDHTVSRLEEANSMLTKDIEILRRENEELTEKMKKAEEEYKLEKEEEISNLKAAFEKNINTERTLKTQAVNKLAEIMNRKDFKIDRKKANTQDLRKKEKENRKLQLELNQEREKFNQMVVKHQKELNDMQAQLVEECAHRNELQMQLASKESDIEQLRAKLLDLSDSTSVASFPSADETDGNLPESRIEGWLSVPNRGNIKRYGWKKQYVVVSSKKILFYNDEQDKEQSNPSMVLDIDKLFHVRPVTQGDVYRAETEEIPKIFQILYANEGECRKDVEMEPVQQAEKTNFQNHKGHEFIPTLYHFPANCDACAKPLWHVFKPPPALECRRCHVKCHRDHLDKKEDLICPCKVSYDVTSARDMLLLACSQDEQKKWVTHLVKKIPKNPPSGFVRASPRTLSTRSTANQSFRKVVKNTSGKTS
Sequence of MAP kinase-activated protein kinase 5 (Homo sapiens) (Q8IW41 whole entry, the tested form may be a part): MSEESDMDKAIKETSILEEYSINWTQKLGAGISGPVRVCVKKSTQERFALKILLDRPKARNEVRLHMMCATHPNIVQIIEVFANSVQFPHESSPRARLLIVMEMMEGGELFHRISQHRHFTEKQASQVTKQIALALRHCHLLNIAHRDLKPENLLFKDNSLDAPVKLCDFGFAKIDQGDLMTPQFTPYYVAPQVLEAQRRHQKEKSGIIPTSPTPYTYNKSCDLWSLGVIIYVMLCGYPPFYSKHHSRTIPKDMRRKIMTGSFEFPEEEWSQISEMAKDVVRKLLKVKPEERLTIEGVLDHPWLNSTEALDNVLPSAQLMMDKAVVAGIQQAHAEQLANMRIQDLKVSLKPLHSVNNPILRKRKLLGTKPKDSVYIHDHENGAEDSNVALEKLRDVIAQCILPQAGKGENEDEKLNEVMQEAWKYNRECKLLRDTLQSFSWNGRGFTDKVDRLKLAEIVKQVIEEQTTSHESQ
Sequence of Phosphatidylinositol 4,5-bisphosphate 3-kinase catalytic subunit alpha isoform (Homo sapiens), P42336 [C420R] (P42336 whole entry C420R, the tested form may be a part, canonical isoform): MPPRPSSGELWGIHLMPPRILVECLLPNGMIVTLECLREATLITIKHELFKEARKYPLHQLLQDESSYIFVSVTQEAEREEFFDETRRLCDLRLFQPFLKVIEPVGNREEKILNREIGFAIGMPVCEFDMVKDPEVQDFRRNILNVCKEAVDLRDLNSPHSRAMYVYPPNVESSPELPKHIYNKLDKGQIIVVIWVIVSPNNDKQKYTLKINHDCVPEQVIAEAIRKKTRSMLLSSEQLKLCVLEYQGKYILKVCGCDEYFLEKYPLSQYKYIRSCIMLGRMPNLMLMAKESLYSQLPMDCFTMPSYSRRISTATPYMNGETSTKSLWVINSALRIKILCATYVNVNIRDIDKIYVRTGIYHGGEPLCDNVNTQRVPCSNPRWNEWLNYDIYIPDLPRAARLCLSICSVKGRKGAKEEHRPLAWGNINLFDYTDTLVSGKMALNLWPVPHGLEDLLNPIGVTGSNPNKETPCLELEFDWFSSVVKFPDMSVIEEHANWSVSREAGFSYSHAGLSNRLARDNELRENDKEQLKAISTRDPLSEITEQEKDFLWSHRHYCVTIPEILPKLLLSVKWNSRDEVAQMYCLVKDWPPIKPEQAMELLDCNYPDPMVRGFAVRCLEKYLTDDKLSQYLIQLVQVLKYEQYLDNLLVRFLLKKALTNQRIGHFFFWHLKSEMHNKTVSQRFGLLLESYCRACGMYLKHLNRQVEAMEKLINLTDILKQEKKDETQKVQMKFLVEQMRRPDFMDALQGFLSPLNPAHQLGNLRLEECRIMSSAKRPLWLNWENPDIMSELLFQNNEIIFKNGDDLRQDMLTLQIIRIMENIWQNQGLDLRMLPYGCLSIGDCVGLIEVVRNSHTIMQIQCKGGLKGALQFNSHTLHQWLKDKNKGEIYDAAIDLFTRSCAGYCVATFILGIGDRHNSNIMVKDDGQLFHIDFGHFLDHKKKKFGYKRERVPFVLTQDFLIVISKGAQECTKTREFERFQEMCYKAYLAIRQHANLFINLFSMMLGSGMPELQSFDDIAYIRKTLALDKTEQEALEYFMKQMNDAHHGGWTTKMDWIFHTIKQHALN
Sequence of Mitogen-activated protein kinase 8 (Homo sapiens) (P45983 whole entry, the tested form may be a part): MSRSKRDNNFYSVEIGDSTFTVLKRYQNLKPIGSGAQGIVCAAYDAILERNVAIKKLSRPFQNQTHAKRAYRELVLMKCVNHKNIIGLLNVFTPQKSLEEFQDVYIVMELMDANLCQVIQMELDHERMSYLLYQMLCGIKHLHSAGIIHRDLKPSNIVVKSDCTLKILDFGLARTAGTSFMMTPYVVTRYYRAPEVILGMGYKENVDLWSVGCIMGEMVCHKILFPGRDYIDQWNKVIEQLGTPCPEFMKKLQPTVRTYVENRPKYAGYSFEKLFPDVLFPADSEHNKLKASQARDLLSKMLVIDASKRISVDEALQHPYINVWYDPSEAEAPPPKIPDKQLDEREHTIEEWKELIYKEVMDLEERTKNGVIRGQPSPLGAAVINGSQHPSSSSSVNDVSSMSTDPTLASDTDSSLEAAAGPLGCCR

SMILES: COCCN[C@H]1CC[C@H](Nc2cc(-c3csc(NCC4(C#N)CCOCC4)n3)c(Cl)cn2)CC1
- GI50 [1]: 11 to 37 nM
- Activity (HL-60 [2]): Dose-dependent effect
- Activity (MV4-11): inactive
- Activity (HL-60 [3]): inactive
- Cmax [4]: 771 ng/mL
- MRT last [5]: 4.69 h
- MRT inf [6]: 20.4 h
- Activity [7]: 72%
- Activity [8]: 94%
- Activity [9]: 96%
- Activity [10]: 87%
- Activity [11]: 85%
- Activity [12]: 88%
- Activity [13]: 4.8%
- Activity [14]: 91%
- Activity [15]: 86%
- Activity [16]: 93%
- Activity [17]: 100%
- Activity [18]: 100%
- Activity [19]: 100%
- Activity [20]: 93%
- Activity [21]: 75%
